# MPTP block = inhibitors of mitochondrial permeability transition pore | isolated mouse mitochondria, Ca2+ swelling absorbance, 30 min | inhibition, % at 10 µM | 360,000 tested, 1.4% active;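 active = inhibition of 50% or more, scaled per plate between neutral and stimulator controls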;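 note: 0% = DMSO wells given calcium and 100% = 1 mM EGTA wells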
# GPR7 antagonist = antagonists of human GPR7 (neuropeptides B/W receptor 1); inhibition, % at 4.4 µM; AID 1861; GPR7-expressing cells, fluorescence antagonist assay; 290,000 tested, 1.1% active; P48145; in the data active = inhibition above about 16%, passing the limit was not always enough;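 note: cells stimulated with the agonist NPW; 0% = agonist with vehicle and 100% = vehicle without agonist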
# Target sequence (P48145 whole entry, looked up): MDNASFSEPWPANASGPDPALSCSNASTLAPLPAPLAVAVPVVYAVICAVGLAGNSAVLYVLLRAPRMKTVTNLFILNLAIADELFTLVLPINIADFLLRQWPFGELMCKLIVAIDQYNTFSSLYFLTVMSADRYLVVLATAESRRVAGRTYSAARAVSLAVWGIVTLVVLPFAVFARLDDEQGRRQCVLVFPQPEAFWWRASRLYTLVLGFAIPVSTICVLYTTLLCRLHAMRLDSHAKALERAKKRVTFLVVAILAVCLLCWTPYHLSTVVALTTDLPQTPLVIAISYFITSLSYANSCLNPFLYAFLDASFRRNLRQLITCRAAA
# TAAR1 ag = agonists of human TAAR1; CHO RD-HGA16 TAAR1, Fluo-8 calcium fluorescence; vehicle wells 0%, saturating PEA agonist 100%; activation, % at 3 µM; 360,000 tested, 0.99% active;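 active = activation above the mean activation of all test compounds in the run plus 3 SD, cut at about 38% in these data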
# Target sequence (Q96RJ0 whole entry, looked up): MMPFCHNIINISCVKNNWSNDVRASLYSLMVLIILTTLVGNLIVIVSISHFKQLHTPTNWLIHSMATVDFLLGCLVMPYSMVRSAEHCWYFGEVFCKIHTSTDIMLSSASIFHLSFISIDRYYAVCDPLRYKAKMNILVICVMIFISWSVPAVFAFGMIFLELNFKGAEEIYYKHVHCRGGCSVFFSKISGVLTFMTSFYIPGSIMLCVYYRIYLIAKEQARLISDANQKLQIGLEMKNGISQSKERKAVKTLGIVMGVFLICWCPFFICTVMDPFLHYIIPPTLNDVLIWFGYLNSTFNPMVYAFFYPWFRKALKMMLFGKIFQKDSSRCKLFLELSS
#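 Assay system – CHO-derived RD-HGA16 cells with stable Gα16 and human TAAR1 · Compound dosing – one-point dosing at 3 µM (nominal) · Incubation – 17-24 h seeding, 75 min 37 °C dye, 30 min RT · Measured by – kinetic Fluo-8 calcium fluorescence · Control set – DMSO vehicle as 0%, PEA at EC100 as 100% · Repeats – single well for each compound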
# DAGLB inhibitor = diacylglycerol lipase beta (human) inhibition | HEK293T DAGLB membrane lysate, EnzChek fluorogenic substrate | inhibition, % at 5.17 µM | 340,000 tested, 0.059% active; in the data active = inhibition above about 34%;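 note: 0% = enzyme with vehicle and 100% = wells lacking enzyme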
# TAAR1 antagonist = antagonists of human TAAR1; inhibition, % at 3 µM; CHO RD-HGA16 TAAR1, Fluo-8 calcium fluorescence, antagonist; AID 624466; 360,000 tested, 1.5% active; Q96RJ0;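 active = inhibition above a per-plate cutoff, the mean inhibition of test compounds on that plate plus 3 SD, cut at about 49% in these data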;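 note: 0% = DMSO plus EC80 beta-PEA response and 100% = DMSO alone without agonist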
#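 System: RD-HGA16 CHO cells with stable hTAAR1 and Gα16 | Probe or stimulus: EC80 β-phenethylamine stimulus | Dosing: 3 µM, single point | Times: Dye loading 75 min at 37 °C, then 30 min room temperature | Measured by: Fluo-8 calcium-sensitive fluorescence | Read-out basis: % inhibition of agonist calcium response | Replicates: n of 1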
# nonsel antag count = counter-screen for TAAR1 antagonists: nonselective antagonists | counterscreen cell line, calcium fluorescence, antagonist mode | inhibition, % at 3 µM | 2,400 tested, 77% active | shares compounds with TAAR1 antagonist; in the data active = inhibition above about 22%;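 note: CHO-Ga16 host cells stimulated with ATP at an EC80 level; 0% = agonist EC80 plus vehicle and 100% = vehicle without agonist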
# TAAR1 ant conf = confirmation of human TAAR1 antagonists; TAAR1-expressing cells, fluorescence antagonist read-out; AID 651785; 2,400 tested, 40% active; inhibition, % at 3 µM; shares compounds with TAAR1 antagonist; in the data active = inhibition above about 49%;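 note: CHO-Ga16 host cells challenged with agonist PEA near its EC80; 0% = agonist at EC80 plus vehicle and 100% = vehicle with no agonist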
# Ga16 nonsel ag = nonselective Ga16 agonist in TAAR1 antagonist counter-screen. AID 651953. shares compounds with TAAR1 antagonist. activation, % at 3 µM. 2,400 tested, 18% active. Ga16-expressing cells, calcium fluorescence, agonist counterscreen; in the data active = activation above about 12%;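 note: 0% = vehicle wells and 100% = saturating stimulus response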
# TAAR1 ag count = counter-screen for human TAAR1 antagonists: TAAR1 agonists; shares compounds with TAAR1 antagonist; hTAAR1 cell line, fluorescence activation, agonist mode; activation, % at 3 µM; 2,400 tested, 2% active; AID 651955; in the data active = activation above about 37%;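 note: CHO cells stably expressing TAAR1 with calcium dye readout; 0% = DMSO vehicle and 100% = full agonist response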
# An asterisk follows results filed as active; · = not tested or not shown. Shown are actives, neighbours in structure and some others; about 4% of the full set was active somewhere.
SMILES,MPTP block,GPR7 antagonist,TAAR1 ag,DAGLB inhibitor,TAAR1 antagonist,nonsel antag count,TAAR1 ant conf,Ga16 nonsel ag,TAAR1 ag count
O=[N+]([O-])c1ccc(Nc2ccccc2)c2nonc12,6,4,6,27,10,·,·,·,·
O=C(c1ccncc1)c1ccc(N2CCN(C3CC(=O)N(Cc4cccs4)C3=O)CC2)cc1 (centres undefined),7,1,16,2,58*,36*,50*,14*,11
Cc1ccc(C)c(N2CCN(C(=O)CCc3nc(-c4ccccc4F)no3)CC2)c1,0,·,8,-4,64*,18,40,7,10
CCOC(=O)Cn1c(=O)oc2cc(S(=O)(=O)N(C)Cc3ccccc3)ccc21,2,14,16,-3,65*,19,47,11,11
COc1cccc(NC(=O)CN(C)C(=O)c2cc(-c3ccccc3)nc3ccccc23)c1,0,·,12,-1,70*,34*,51*,9,7
CN(C)C(=O)N1CCN(C(=O)[C@H](CCc2ccccc2)NC(=O)[C@H]2O[C@@H](n3cnc4c(N)ncnc43)[C@H](O)[C@@H]2O)CC1,·,·,1,·,-5,·,·,·,·
COC(=O)C1=C(C)N(Cc2ccc(Cl)cc2)C(=S)NC1c1cccc(OC)c1 (centres undefined),·,·,0,·,51*,20,22,-1,-1
COc1cc(/C=C(/C#N)C(=O)c2c(C)[nH]c3ccccc23)ccc1OCC#N,4,2,9,1,55*,24*,50*,19*,40*
C[C@H]1CN(c2ccc(N3CCN(C(=O)OC(C)(C)C)C[C@@H]3C)cc2C#N)CCN1Cc1ccccc1,·,·,-1,·,9,·,·,·,·
C=CC[C@@H](CC(=O)N[C@H](CO)Cc1ccccc1)C(=O)N[C@H](COC(=O)[C@@H](CC=C)Cc1ccc(F)cc1)Cc1c[nH]c2ccccc12,0,·,28,1,86*,38*,51*,5,15
CC(C)(O)c1cc2ccc(C#CCCN3C(=O)c4ccccc4C3=O)cc2c(=O)o1,-2,·,15,0,62*,26*,55*,9,3
C=CC[C@@H](Cc1ccc(F)cc1)C(=O)OC[C@@H]1CCCN1C(=O)[C@@H](CC=C)CC(=O)N[C@H](CO)Cc1ccccc1,0,·,26,-6,66*,36*,34,9,9
COc1ccccc1-c1cc(NC(C)=O)c2ncc(-c3ccccc3)n2c1,0,·,4,·,56*,24*,41,21*,37
CCOC(=O)N(C)C[C@H]1OCc2cn(nn2)CCCC(=O)N([C@@H](C)CO)C[C@@H]1C,·,·,2,·,11,·,·,·,·
O=C(N/N=C/C=C/c1ccccc1[N+](=O)[O-])c1cc(-c2cccnc2)nc2ccccc12,8,-5,11,2,59*,33*,43,4,-1
CC(C)(C)c1ccc(C(=O)NC(=S)Nc2sc3c(c2C#N)CCC3)cc1,35,-5,0,0,-10,·,·,·,·
O=C(CSc1nnc(COc2ccc(Cl)cc2)o1)Nc1ccc(N2CCOCC2)cc1,-1,·,7,3,-26,·,·,·,·
COc1ccc(N2CCN(C(=O)c3cc4c(C)nc5ccccc5c4o3)CC2)cc1,-1,3,4,-4,62*,37*,51*,12*,10
CCN=C1SC(C(=O)Nc2ccccc2)CC(=O)N1CC (centres undefined),0,-18,21,-2,65*,31*,54*,9,10
Cc1ccc(NC(=O)N(Cc2ccco2)C(C)c2ccco2)cc1C (centres undefined),1,-14,-1,-7,-3,·,·,·,·
CN(Cc1cnn(C)c1)C(=O)c1cc(COc2c(F)cccc2F)on1,-1,-2,8,0,105*,4,1,0,1
COc1ccc(C(=O)Nc2nc(CC(=O)NCc3c(F)cccc3F)cs2)cc1,0,·,13,-2,71*,25*,50*,14*,12
COc1cccc(/C=C2/Sc3ccc(C(=O)NC4CC4)cc3NC2=O)c1,·,·,1,·,-3,·,·,·,·
O=C(NCc1ccccc1)[C@@H]1CCCN1C(=O)[C@H]1CCCN1C(=O)c1ccc(F)cc1,·,·,0,·,-26,·,·,·,·
O=C1CSC(c2cccs2)N1c1nncs1 (centres undefined),·,·,-1,·,-6,·,·,·,·
SMILES,MPTP block,GPR7 antagonist,TAAR1 ag,DAGLB inhibitor,TAAR1 antagonist,nonsel antag count,TAAR1 ant conf,Ga16 nonsel ag,TAAR1 ag count
C=CCn1c(=S)[nH]c2cc(C(=O)Nc3ccc(OC)c(OC)c3)ccc2c1=O,1,21,19,0,62*,33*,45,12*,18
O=C(O)c1cc(=S)nc[nH]1,0,·,2,0,-8,·,·,·,·
CCCCC[C@@H](C)N1C[C@@H](COCc2ccccc2)Oc2cc(N3CC[C@H](N(C)C)C3)ccc2S1(=O)=O,3,·,13,·,-11,·,·,·,·
OC(c1cccc(Cl)c1)c1ncc(-c2cccc3ccccc23)[nH]1 (centres undefined),4,·,1,·,0,·,·,·,·
CC(=O)Nc1cc(-c2ccccc2N(C)C)cn2c(-c3ccccc3)cnc12,1,·,19,·,40,·,·,·,·
O=c1[nH]c2ccccc2cc1CN(Cc1ccco1)S(=O)(=O)c1ccc(F)cc1,0,-5,10,2,54*,23*,44,10,18
Cc1cc(O)c(-c2cc(C(=O)Nc3ccc(S(=O)(=O)N4CCOCC4)cc3)[nH]n2)cc1C,18,-1,16,0,23,·,·,·,·
Cc1cc(NC(=O)CSc2[nH]c(=O)cc(C(F)(F)F)c2C#N)no1,1,·,11,1,-11,·,·,·,·
CC[C@@]1(C(=O)OC)N[C@H](CN(C)C(=O)c2ccc(C(C)(C)C)cc2)[C@@H]2C(=O)N(Cc3ccccc3)C(=O)[C@@H]21,-1,·,12,-3,66*,28*,51*,7,8
COC(=O)[C@]12C[C@H](CC(=O)NCC34CC5CC(CC(C5)C3)C4)C(=O)N(Cc3ccccc3)C1=C[C@H](C(C)C)O[C@@H]2C1CC1,·,·,1,·,-3,·,·,·,·
Nc1ccn([C@@H]2O[C@H](C(=O)N[C@H](Cc3ccccc3)C(=O)N3CCN(CCO)CC3)[C@@H](O)[C@H]2O)c(=O)n1,·,·,2,·,-7,·,·,·,·

# Screening data from PubChem.
